Data from ChEMBL document CHEMBL1152422, “Cytotoxic triterpenoids from the rhizomes of Astilbe chinensis” (J Nat Prod, 2009).

Assays:
Assay type in all cases: functional, cell-based
HL-60 = experiment: Cytotoxicity against human HL60 cells by rapid colorimetric assay
Method in brief: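 HL-60 human promyelocytic leukaemia cells were maintained in IMDM with 20% FBS at 37 °C in a CO2 incubator before testing against the cell panel.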

SNU1 = experiment: Cytotoxicity against human SNU1 cells by rapid colorimetric assay
Method in brief: (§1)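 A549, SNU-1, K562 and HepG2 cells were grown in RPMI1640 and MEM with 10% FBS at 37 °C in a CO2 incubator before testing against the cell panel.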

K562 = experiment: Cytotoxicity against human K562 cells by rapid colorimetric assay; method in brief: as §1
A549 = experiment: Cytotoxicity against human A549 cells by rapid colorimetric assay; method in brief: as §1
HepG2 = experiment: Cytotoxicity against human HepG2 cells by rapid colorimetric assay; method in brief: as §1

Row | SMILES | IC50 (HL-60) [µM] | IC50 (SNU1) [µM] | IC50 (K562) [µM] | IC50 (A549) [µM] | IC50 (HepG2) [µM]
1 | C[C@H]1[C@H](C)CC[C@]2(C)CC[C@]3(C(=O)O)C(=CC[C@@H]4[C@@]5(C)CC[C@H](O)C(C)(C)[C@@H]5CC[C@]43C)[C@H]12 | 8.2 | > 10 | > 10 | > 10 | > 10
2 | CC(=O)O[C@@H]1CC[C@]2(C)[C@H]3CC=C4[C@@H]5[C@@H](C)[C@H](C)CC[C@]5(C)CC[C@@]4(C(=O)O)[C@]3(C)CC[C@H]2C1(C)C | 3.9 | > 10 | > 10 | > 10 | > 10
3 | C=C1[C@@H]2[C@H](O)C[C@]3(C)[C@H](CC=C4[C@@H]5CC(C)(C)CC[C@]5(C)CC[C@]43C(=O)O)[C@@]2(C)CC[C@@H]1O | > 10 | > 10 | > 10 | > 10 | > 10
4 | CC1(C)CC[C@]2(C)CC[C@]3(C(=O)O)C(=CC[C@@H]4[C@@]5(C)CC[C@H](O)[C@](C)(CO)[C@@H]5CC[C@]43C)[C@@H]2C1 | > 10 | > 10 | > 10 | > 10 | > 10
5 | CC1(C)CC[C@]2(C)CC[C@]3(C(=O)O)C(=CC[C@@H]4[C@@]5(C)CC[C@@H](O)C(C)(C)C5=CC[C@]43C)[C@@H]2C1 | > 10 | > 10 | > 10 | > 10 | > 10
6 | CC(=O)O[C@@H]1CC[C@]2(C)[C@H]3CC=C4[C@@H]5CC(C)(C)CC[C@]5(C)CC[C@@]4(C(=O)O)[C@]3(C)CC[C@H]2C1(C)C | 9.3 | > 10 | > 10 | > 10 | > 10
7 | CC1(C)CC[C@]2(C)CC[C@]3(C(=O)O)C(=CC[C@@H]4[C@@]5(C)CC[C@H](O)C(C)(C)[C@@H]5CC[C@]43C)[C@@H]2C1 | 8.9 | 9.3 | > 10 | > 10 | > 10
8 | CC(=O)O[C@H]1CC[C@]2(C)[C@H]3CC=C4[C@@H]5[C@@H](C)[C@H](C)CC[C@]5(C)CC[C@@]4(C(=O)O)[C@]3(C)C[C@@H](O)[C@H]2C1(C)C | 9.6 | > 10 | > 10 | > 10 | > 10
9 | CC(=O)O[C@H]1CC[C@]2(C)[C@H]3CC=C4[C@@H]5CC(C)(C)CC[C@]5(C)CC[C@@]4(C(=O)O)[C@]3(C)C[C@@H](O)[C@H]2C1(C)C | 5.1 | > 10 | > 10 | > 10 | > 10
10 | CC1(C)CC[C@]2(C)CC[C@]3(C(=O)O)C(=CC[C@@H]4[C@@]5(C)CC[C@H](O)[C@@](C)(CO)[C@@H]5[C@H](O)C[C@]43C)[C@@H]2C1 | 3.5 | > 10 | > 10 | > 10 | > 10
11 | CC(=O)O[C@H]1CC[C@]2(C)[C@H]3CC=C4[C@@H]5[C@@H](C)[C@H](C)CC[C@]5(C)CC[C@@]4(C(=O)O)[C@]3(C)CC[C@H]2C1(C)C | 9.4 | > 10 | > 10 | > 10 | > 10
12 | C[C@H]1[C@H](C)CC[C@]2(C)CC[C@]3(C(=O)O)C(=CC[C@@H]4[C@@]5(C)CC[C@H](O)[C@](C)(CO)[C@@H]5[C@H](O)C[C@]43C)[C@H]12 | > 10 | > 10 | > 10 | > 10 | > 10
13 | CC[C@@]1(O)C(=O)OCc2c1cc1n(c2=O)Cc2cc3ccccc3nc2-1 [CAMPTOTHECIN] | 0.8 |  |  |  | 
14 | COc1cccc2c1C(=O)c1c(O)c3c(c(O)c1C2=O)C[C@@](O)(C(=O)CO)C[C@@H]3O[C@H]1C[C@H](N)[C@H](O)[C@H](C)O1 [DOXORUBICIN] |  | 4 | 2.5 | 2.2 | 
